Hits are enriched below; roughly 2.8% of the tested compounds scored in any of these assays.
NPY-Y1 PAM-ag – potentiators or agonists of human neuropeptide Y receptor Y1 | AID 1304 | actives 0.37% (n = 220,000) | activation, % at 3.6 µM | NPY-Y1 expressing cells, potentiator/agonist activation; in the data active = activation above about 33%, passing the limit was not always enough;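 also: cells stimulated with NPY at EC10 then isoproterenol at EC100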
NPY-Y1 antag – antagonists of human neuropeptide Y receptor Y1. P25929. HEK293-CNG Y1 cells, membrane potential fluorescence; NPY at EC95, then isoproterenol. inhibition, % at 3.6 µM. actives 1% (n = 200,000). AID 1040;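 active = inhibition above the campaign mean inhibition of all tested compounds plus 3 SD, cut at about 20% in these data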
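Material: HEK293 cells with Y1 receptor plus CNG channel; times: compound incubation 1 h at room temperature, readout 45 min post-stimulation; signal: fluorescence, membrane potential probe; read-out basis: fluorescence ratio normalized to % inhibition between controls; benchmarks: full-block control isoproterenol-only wells, zero-block control NPY plus isoproterenol wells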
NPY-Y2 PAM-ag – human NPY-Y2 potentiation or agonism, primary screen. P49146. cells expressing NPY-Y2, potentiator/agonist read-out. activation, % at 3.6 µM. actives 0.45% (n = 220,000). AID 1359; in the data active = activation above about 27%;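 also: cells stimulated with NPY near EC25 plus isoproterenol at EC100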
Target sequence (P49146 whole entry, looked up): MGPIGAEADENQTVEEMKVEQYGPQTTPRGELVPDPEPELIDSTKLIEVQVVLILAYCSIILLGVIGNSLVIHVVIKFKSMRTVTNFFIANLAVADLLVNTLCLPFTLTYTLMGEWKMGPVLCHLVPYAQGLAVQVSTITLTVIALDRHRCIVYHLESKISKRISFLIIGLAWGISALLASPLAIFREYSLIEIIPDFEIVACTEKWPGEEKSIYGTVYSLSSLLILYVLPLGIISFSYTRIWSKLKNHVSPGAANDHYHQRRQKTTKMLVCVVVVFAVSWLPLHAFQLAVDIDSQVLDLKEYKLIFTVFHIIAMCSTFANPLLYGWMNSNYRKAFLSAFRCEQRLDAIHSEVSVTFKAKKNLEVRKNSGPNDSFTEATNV
Measles CPE – protection of cells from measles virus | Measles virus-infected cells, CPE protection, absorbance | actives 1.5% (n = 140,000) | protection (pct of control), % at 4 µM | AID 841; in the data active = protection mostly above about 24%, no sharp cut-off; inactive = mostly below about 26%
NPY Y2 blocker – antagonists of human neuropeptide Y receptor Y2; NPY-Y2 expressing cells, antagonist mode; inhibition, % at 2.7 µM; actives 0.99% (n = 140,000)
Rad51 HR inh – blocks human Rad51 in homologous recombination. Q06609. hRad51 DNA strand exchange, fluorescence dequenching. inhibition, % at 10 µM. actives 0.085% (n = 200,000). AID 1385;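 active = inhibition above 40% at the single screening dose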
Target sequence (Q06609 whole entry, looked up): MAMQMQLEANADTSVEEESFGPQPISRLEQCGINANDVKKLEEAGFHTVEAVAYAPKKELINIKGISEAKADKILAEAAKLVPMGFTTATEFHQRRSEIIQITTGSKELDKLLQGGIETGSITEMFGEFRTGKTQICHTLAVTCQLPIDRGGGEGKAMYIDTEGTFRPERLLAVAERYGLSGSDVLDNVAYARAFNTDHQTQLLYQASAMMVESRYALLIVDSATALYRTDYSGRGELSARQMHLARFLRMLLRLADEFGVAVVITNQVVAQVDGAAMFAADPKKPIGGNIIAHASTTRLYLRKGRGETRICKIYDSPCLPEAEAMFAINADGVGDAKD
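material = hRad51 filaments on single-stranded DNA | timing = filaments 15 min 37 °C, then compound 30 min | signal = FRET fluorescence dequenching, excitation 485 nm, emission 520 nm | benchmarks = control wells and blank wells on each plate | evaluation = percent inhibition relative to plate controls and blanks | compound = 10 µM final, single point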
NPY1 antag conf – confirmation of human neuropeptide Y receptor Y1 antagonists; AID 1254; inhibition, % at 3.6 µM; HEK293-CNG NPY-Y1, membrane potential fluorescence, cAMP; NPY challenge against isoproterenol-raised cAMP; actives 21% (n = 1,200); shares compounds with NPY-Y1 antag; in the data active = inhibition above about 20%
NPY2 antag ctr – human NPY-Y2 antagonism in NPY-Y1 counter-screen; shares compounds with NPY-Y1 antag; HEK293 NPY-Y2 CNG membrane potential fluorescence; cells given NPY, then isoproterenol; inhibition, % at 3.6 µM; actives 28% (n = 1,200); AID 1255
Hits are given with their value. Rule as the data show it, unless noted: active = inhibition above about 17%; inactive = the rest.

How did Cc1ccc(C(c2nnnn2CCc2ccccc2)N2CCSCC2)cc1 (centres undefined) do in these assays?
NPY-Y1 PAM-ag: inactive; NPY-Y1 antag: 21; NPY-Y2 PAM-ag: inactive; Measles CPE: inactive; NPY Y2 blocker: inactive; NPY1 antag conf: inactive; NPY2 antag ctr: inactive

How did C/C(N)=C(/C#N)C(=O)CSc1nc2scc(-c3ccccc3)c2c(=O)n1C do in these assays?
NPY-Y1 PAM-ag: inactive; NPY-Y1 antag: inactive; NPY-Y2 PAM-ag: inactive; Rad51 HR inh: inactive

Results for COc1cccc(NC(=O)c2ccccc2-c2nc(-c3ccccc3)no2)c1 ?
NPY-Y1 PAM-ag: inactive; NPY-Y1 antag: 26; NPY-Y2 PAM-ag: inactive; Measles CPE: inactive; NPY Y2 blocker: inactive; Rad51 HR inh: inactive; NPY1 antag conf: inactive; NPY2 antag ctr: inactive

How did CCCCN(CCCC)c1cc(C)nc(-c2ccccc2O)n1 do in these assays?
NPY-Y1 PAM-ag: inactive; NPY-Y1 antag: 22; NPY-Y2 PAM-ag: inactive; Measles CPE: inactive; NPY Y2 blocker: inactive; Rad51 HR inh: inactive; NPY1 antag conf: inactive; NPY2 antag ctr: inactive

How did CN(C)S(=O)(=O)c1cccc(NC(=S)NN=C(Cc2ccccc2)Cc2ccccc2)c1 do in these assays?
NPY-Y1 PAM-ag: inactive; NPY-Y1 antag: inactive; NPY-Y2 PAM-ag: inactive; Measles CPE: inactive; NPY Y2 blocker: inactive; Rad51 HR inh: inactive

Results for CN1CCN(c2nc(-c3cccnc3)nc3scc(-c4ccccc4)c23)CC1 ?
NPY-Y1 PAM-ag: inactive; NPY-Y1 antag: 28; NPY-Y2 PAM-ag: inactive; Rad51 HR inh: inactive; NPY1 antag conf: inactive; NPY2 antag ctr: inactive

How did COc1cccc(NC(=O)c2ccccc2-c2nc(-c3ccc(F)cc3)no2)c1 do in these assays?
NPY-Y1 PAM-ag: inactive; NPY-Y1 antag: 22; NPY-Y2 PAM-ag: inactive; Measles CPE: inactive; NPY Y2 blocker: inactive; Rad51 HR inh: inactive; NPY1 antag conf: inactive; NPY2 antag ctr: inactive

How did COc1cc(C(C(=O)NC2CCCCC2)N(Cc2ccco2)C(=O)c2cnccn2)cc(OC)c1OC (centres undefined) do in these assays?
NPY-Y1 PAM-ag: inactive; NPY-Y1 antag: inactive; NPY-Y2 PAM-ag: inactive; Rad51 HR inh: inactive

How did Cc1c(N)cc[n+](CC(=O)c2ccccc2)c1C do in these assays?
NPY-Y1 PAM-ag: inactive; NPY-Y1 antag: inactive; NPY-Y2 PAM-ag: inactive; Rad51 HR inh: inactive

How did CCN(CC)S(=O)(=O)c1ccc2[nH]cc(C(=O)NCCN3CCCCCC3)c(=O)c2c1 do in these assays?
NPY-Y1 PAM-ag: inactive; NPY-Y1 antag: 21; NPY-Y2 PAM-ag: inactive; Measles CPE: inactive; NPY Y2 blocker: inactive; NPY1 antag conf: inactive; NPY2 antag ctr: inactive

Results for Cc1nc2c(C(=O)N3CCN(c4ccccn4)CC3)cnn2c(C)c1Cc1cccc(Cl)c1 ?
NPY-Y1 PAM-ag: inactive; NPY-Y1 antag: 31; NPY-Y2 PAM-ag: inactive; Measles CPE: inactive; NPY Y2 blocker: inactive; Rad51 HR inh: inactive; NPY1 antag conf: inactive; NPY2 antag ctr: inactive

Results for O=c1c2c(-c3ccccc3)csc2nc2c3ccccc3c(NCCN3CCOCC3)nn12 ?
NPY-Y1 PAM-ag: inactive; NPY-Y1 antag: 32; NPY-Y2 PAM-ag: inactive; Rad51 HR inh: inactive; NPY1 antag conf: 27; NPY2 antag ctr: 40

How did CN(Cc1c(C(=O)N2CCc3ccccc3C2)nc2ccc(Cl)cn12)C(C1CC1)C1CC1 do in these assays?
NPY-Y1 PAM-ag: inactive; NPY-Y1 antag: 25; NPY-Y2 PAM-ag: inactive; Rad51 HR inh: inactive; NPY1 antag conf: inactive; NPY2 antag ctr: inactive

How did COc1ccc(-c2csc(N(CCc3ccccc3)C(=O)COc3ccccc3)n2)cc1 do in these assays?
NPY-Y1 PAM-ag: inactive; NPY-Y1 antag: 32; NPY-Y2 PAM-ag: inactive; NPY Y2 blocker: inactive; NPY1 antag conf: inactive; NPY2 antag ctr: inactive

What do the screens show for `CCCn1c(NCc2c[nH]c3ccccc23)nc2ccccc21`?
NPY-Y1 PAM-ag: inactive; NPY-Y1 antag: inactive; NPY-Y2 PAM-ag: inactive; Measles CPE: inactive; NPY Y2 blocker: inactive; Rad51 HR inh: inactive

How did COc1cc(/C=C2/SC(=S)N(c3c(C)n(C)n(-c4ccccc4)c3=O)C2=O)ccc1O do in these assays?
NPY-Y1 PAM-ag: inactive; NPY-Y1 antag: inactive; NPY-Y2 PAM-ag: inactive; Rad51 HR inh: inactive

How did O=C(CSc1ccc(Cl)cc1)N1CCN(c2ncc(C(F)(F)F)cc2Cl)CC1 do in these assays?
NPY-Y1 PAM-ag: inactive; NPY-Y1 antag: 24; NPY-Y2 PAM-ag: inactive; Measles CPE: inactive; NPY Y2 blocker: inactive; Rad51 HR inh: inactive; NPY1 antag conf: inactive; NPY2 antag ctr: inactive

Results for O=C(O)CCNS(=O)(=O)c1ccc2c(c1)CCCC2 ?
NPY-Y1 PAM-ag: inactive; NPY-Y1 antag: inactive; NPY-Y2 PAM-ag: inactive; Rad51 HR inh: inactive

Results for Cc1cc(N/N=C2/CCCc3ccccc32)nc2ccccc12 ?
NPY-Y1 PAM-ag: inactive; NPY-Y1 antag: 29; NPY-Y2 PAM-ag: inactive; Rad51 HR inh: inactive; NPY1 antag conf: 32; NPY2 antag ctr: 29

How did Cc1cccc(-n2c(CCc3ccccc3)nnc2SCC(=O)c2ccccc2)c1 do in these assays?
NPY-Y1 PAM-ag: inactive; NPY-Y1 antag: inactive; NPY-Y2 PAM-ag: inactive; Measles CPE: inactive; NPY Y2 blocker: inactive; Rad51 HR inh: inactive

What do the screens show for `COc1cc(NC(=O)C2COc3ccccc3O2)c(OC)cc1Cl` (centres undefined)?
NPY-Y1 PAM-ag: inactive; NPY-Y1 antag: 31; NPY-Y2 PAM-ag: inactive; Measles CPE: inactive; NPY Y2 blocker: inactive; Rad51 HR inh: inactive; NPY1 antag conf: inactive; NPY2 antag ctr: inactive

How did Cc1noc(C)c1CSc1nc2[nH]ncc2c(=O)n1-c1ccccc1 do in these assays?
NPY-Y1 PAM-ag: inactive; NPY-Y1 antag: 21; NPY-Y2 PAM-ag: inactive; Measles CPE: inactive; NPY Y2 blocker: inactive; Rad51 HR inh: inactive; NPY1 antag conf: inactive; NPY2 antag ctr: inactive

Results for CCCCNC(=O)CCn1c(=O)c2ccccc2n(CC(=O)NCCc2ccc(OC)c(OC)c2)c1=O ?
NPY-Y1 PAM-ag: inactive; NPY-Y1 antag: inactive; NPY-Y2 PAM-ag: inactive; Rad51 HR inh: inactive

What do the screens show for `Cc1ccccc1C(=NCCCN(C)C)c1ccccc1C`?
NPY-Y1 PAM-ag: inactive; NPY-Y1 antag: inactive; NPY-Y2 PAM-ag: inactive; Measles CPE: inactive; NPY Y2 blocker: inactive; Rad51 HR inh: inactive

Results for O=C(NNC(=S)NC1CCCCC1)c1ccccc1O ?
NPY-Y1 PAM-ag: inactive; NPY-Y1 antag: inactive; NPY-Y2 PAM-ag: inactive; Rad51 HR inh: inactive

How did Cn1cc(CN2C[C@H]3CC[C@H]2C3)c(-c2ccccc2F)n1 do in these assays?
NPY-Y1 PAM-ag: inactive; NPY-Y1 antag: inactive; NPY-Y2 PAM-ag: inactive; Rad51 HR inh: inactive

What do the screens show for `COC(=O)c1ccc(-c2noc(CN3CCCCC3c3nccn3C)n2)cc1` (centres undefined)?
NPY-Y1 PAM-ag: inactive; NPY-Y1 antag: 33; NPY-Y2 PAM-ag: inactive; Rad51 HR inh: inactive; NPY1 antag conf: inactive; NPY2 antag ctr: inactive

From PubChem BioAssay
